pPAFAH FP inh = pPAFAH enzyme inhibitors, primary screen, biochemical, fluorescence polarization, human. Platelet-activating factor acetylhydrolase (Homo sapiens), Q13093. inhibition, % at 3.39 µM. recombinant pPAFAH, FP-rhodamine probe fluorescence polarization. 330,000 tested, 1.5% active;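 active = inhibition above the mean inhibition across the screen plus 3 SD, cut at about 25% in these data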;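 note: inhibitors block binding of the rhodamine activity-based probe so polarization drops; 0% = enzyme with DMSO and 100% = wells lacking pPAFAH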
PAFAH1B3 FP inh = PAFAH1B3 enzyme inhibitors, primary screen, biochemical, fluorescence polarization, human | Platelet-activating factor acetylhydrolase IB subunit alpha1 (Homo sapiens), Q15102 | recombinant PAFAH1B3, FP-rhodamine probe | inhibition, % at 3.39 µM | 340,000 tested, 0.28% active;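 active = inhibition above the screen-wide average of all tested compounds plus 3 SD, cut at about 25% in these data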;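 note: 0% = enzyme with DMSO only and 100% = wells lacking PAFAH1B3 protein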
Target sequence (Q15102 whole entry, looked up): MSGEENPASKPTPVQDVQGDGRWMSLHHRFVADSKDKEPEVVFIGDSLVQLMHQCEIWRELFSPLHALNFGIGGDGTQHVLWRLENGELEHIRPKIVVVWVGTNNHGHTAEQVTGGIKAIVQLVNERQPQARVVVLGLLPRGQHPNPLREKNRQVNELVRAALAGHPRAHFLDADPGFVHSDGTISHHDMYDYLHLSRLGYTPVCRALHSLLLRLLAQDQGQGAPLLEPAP
GRIN3A LBD mod = binders of NR3A ligand-binding domain, primary screen, biophysical, differential scanning fluorimetry, uHTS; Glutamate receptor ionotropic, NMDA 3A (GRIN3A) ligand-binding domain; NR3A LBD differential scanning fluorimetry, Tm shift; 0% = protein alone, 100% = glycine-bound protein; Tm shift relative to glycine control, % at 25 µM; 340,000 tested, 2.5% active;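 active = melting temperature shift of at least 10% of the positive control shift, at one fixed dose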
PAFAH1B2 FP inh = PAFAH1B2 enzyme inhibitors, primary screen, biochemical, fluorescence polarization, human; Platelet-activating factor acetylhydrolase IB subunit alpha2 (Homo sapiens), P68402; recombinant PAFAH1B2, FP-rhodamine activity probe; inhibition, % at 3.39 µM; 340,000 tested, 1.2% active; AID 492953, 2010;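 active = inhibition above the mean of all tested compounds plus 3 SD, cut at about 24% in these data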;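 note: 0% = enzyme with DMSO and 100% = wells lacking PAFAH1B2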
UCH37 inh = inhibitors of human UCH37 deubiquitinase, primary screen, biochemical, Ub-AMC cleavage, fluorescence; Ubiquitin carboxyl-terminal hydrolase isozyme L5 (Homo sapiens), Q9Y5K5; purified proteasome/UCH37; inhibition, % (test concentration not listed); 330,000 tested, 0.33% active; AID 588478, 2011;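 active = mean inhibition over replicate wells above about 20%, limit read from the data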;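 note: 0% = compound-free wells with enzyme and 100% = wells lacking proteasome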
Target sequence (Q9Y5K5 whole entry, looked up): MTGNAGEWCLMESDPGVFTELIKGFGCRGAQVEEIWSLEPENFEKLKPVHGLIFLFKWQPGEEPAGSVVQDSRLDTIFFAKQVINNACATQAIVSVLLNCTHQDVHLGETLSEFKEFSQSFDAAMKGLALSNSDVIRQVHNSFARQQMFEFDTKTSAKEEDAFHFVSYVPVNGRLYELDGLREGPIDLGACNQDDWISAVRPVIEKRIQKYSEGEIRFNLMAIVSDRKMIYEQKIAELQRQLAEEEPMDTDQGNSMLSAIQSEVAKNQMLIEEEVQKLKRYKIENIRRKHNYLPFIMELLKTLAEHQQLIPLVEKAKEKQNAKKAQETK
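Material: Human UCH37 enzyme supplied as purified proteasome complex | Schedule: 30 min compound-proteasome preincubation then 25 min substrate reaction, room temperature | Detection: AMC fluorescence from Ub-AMC cleavage, excitation 355 nm, emission 460 nm | Benchmarks: Wells without proteasome as full block, compound-free enzyme plus substrate as uninhibited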
PAFAH2 inh = PAFAH2 enzyme inhibitors, primary screen, biochemical, fluorescence polarization, human. 340,000 tested, 0.99% active. recombinant PAFAH2, FP-rhodamine activity probe. Platelet-activating factor acetylhydrolase 2, cytoplasmic (Homo sapiens), Q99487. inhibition, % at 3.39 µM. AID 492956, 2010;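 active = inhibition above the mean over all tested compounds plus 3 SD, cut at about 30% in these data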;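 note: inhibitors block probe labeling of enzyme so polarization drops; 0% = enzyme with DMSO and 100% = wells lacking PAFAH2 protein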
* hit, by the source's call. Sampled rows, rich in hits. Any-hit rate of the full collection: about 4.8%.

For COc1cccc(Nc2nc(-c3ccccc3O)nc3ccccc23)c1 the results were pPAFAH FP inh -9, PAFAH1B3 FP inh -4, GRIN3A LBD mod 32*, PAFAH1B2 FP inh -6, UCH37 inh 5 and PAFAH2 inh -20.
For O=C1/C(=C\c2ccco2)SC(=S)N1C1CCCCC1 the results were pPAFAH FP inh 33*.
Screening CN(C)Cc1c(C(=O)NN=Cc2ccc(OCc3c(F)cccc3Cl)cc2)nnn1-c1nonc1N returned UCH37 inh 0.
c1ccc2c(c1)oc1c(Nc3ccc(CN4CCOCC4)cc3)ncnc12 was read as pPAFAH FP inh -5, PAFAH1B3 FP inh 7, GRIN3A LBD mod -6, PAFAH1B2 FP inh 1, UCH37 inh 3 and PAFAH2 inh 14.
Screening C#CCOCCOCCOCCNc1nc(N2CCN(C(=O)CCCCCCCCCCNC(=O)[C@H](CCCCN)n3cc(CCO)nn3)CC2)nc(N2CCN(C(=O)CCCCCCCCCCNC(=O)[C@H](CCCN=C(N)N)n3cc(C[C@@H](C)CC)nn3)CC2)n1 returned pPAFAH FP inh -6, PAFAH1B3 FP inh -5, GRIN3A LBD mod 26*, PAFAH1B2 FP inh 7, UCH37 inh 10 and PAFAH2 inh -10.
For O=C(O)CNC(=O)c1ccccc1NC(=O)c1ccco1 the results were pPAFAH FP inh 0, PAFAH1B3 FP inh 8, GRIN3A LBD mod 1, PAFAH1B2 FP inh 4, UCH37 inh 5 and PAFAH2 inh 0.
Cc1c(C(=O)Nc2cccc(C(F)(F)F)c2)oc2ccc(S(=O)(=O)N3CCOCC3)cc12 was read as pPAFAH FP inh -1, PAFAH1B3 FP inh 8, GRIN3A LBD mod 25*, PAFAH1B2 FP inh -2, UCH37 inh 2 and PAFAH2 inh -5.
Screening COCCCNC(=O)COC(=O)c1ccc(-c2nc3ccccc3s2)s1 returned pPAFAH FP inh 28*, PAFAH1B3 FP inh 7, GRIN3A LBD mod -2, PAFAH1B2 FP inh 5, UCH37 inh -210 and PAFAH2 inh -1.
`CCn1c(C)nc2cc(C(=O)NN=C(C)c3ccc(OC)cc3O)ccc21` gave UCH37 inh 1.
Oc1ccc(Cl)cc1/C=C/c1ccc2cccc(O)c2n1 was read as PAFAH1B3 FP inh 18, GRIN3A LBD mod 30*, PAFAH1B2 FP inh 6, UCH37 inh 3 and PAFAH2 inh 6.
`Cn1cnc(S(=O)(=O)Nc2ccc(Cl)c(C(F)(F)F)c2)c1` gave pPAFAH FP inh 0, PAFAH1B3 FP inh 9, GRIN3A LBD mod 14*, PAFAH1B2 FP inh 1, UCH37 inh 1 and PAFAH2 inh 2.
COc1ccc(-c2csc(NC(=O)C3CC(=O)N(c4ccc5c(c4)OCCO5)C3)n2)cc1 (centres undefined) was read as pPAFAH FP inh 25*, PAFAH1B3 FP inh 2, GRIN3A LBD mod -7, PAFAH1B2 FP inh -2, UCH37 inh 3 and PAFAH2 inh -13.
CC(C)NC(=S)NNC(=O)C12CC3CC(CC(C3)C1)C2 was read as pPAFAH FP inh 3, PAFAH1B3 FP inh 11, GRIN3A LBD mod 11*, PAFAH1B2 FP inh 8, UCH37 inh 1 and PAFAH2 inh -1.
For C[C@@H]1C[C@@H]2O[C@H]2C=CC=CC(=O)Cc2c(Cl)c(O)cc(O)c2C(=O)O1 the results were UCH37 inh -1.
`COc1ccc(CC(=O)NN=C(C)c2cccc(NC(=O)C3CC3)c2)cc1` gave UCH37 inh 2.
For O=C(NN=Cc1cccc([N+](=O)[O-])c1)c1cccs1 the results were UCH37 inh 3.
COC(=O)c1scc(C)c1NN=C(C)c1cc(F)c(Cl)cc1F was read as UCH37 inh -29.
O=C(N/N=C/c1ccc(-c2cccc([N+](=O)[O-])c2)o1)c1ccccc1O was read as pPAFAH FP inh 4, PAFAH1B3 FP inh 9, GRIN3A LBD mod 19*, PAFAH1B2 FP inh 9 and PAFAH2 inh -1.
COc1cc(C=NNC(=O)CC(=O)NC2CCCCC2)ccc1O was read as UCH37 inh -6.
Screening NC(=O)CN1C(=O)NC2(CCCc3sccc32)C1=O (centres undefined) returned pPAFAH FP inh -2, PAFAH1B3 FP inh 8, GRIN3A LBD mod 1, PAFAH1B2 FP inh 6, UCH37 inh 5 and PAFAH2 inh 8.
`O=C(Nc1ccc2nc(-c3ccccc3)[nH]c2c1)c1cccs1` gave pPAFAH FP inh 5, PAFAH1B3 FP inh 9, GRIN3A LBD mod 30*, PAFAH1B2 FP inh 6, UCH37 inh -5 and PAFAH2 inh 13.
Screening NS(=O)(=O)c1ccc(CCNC(=O)c2cc(-c3ccc(Br)cc3)nc3ccccc23)cc1 returned pPAFAH FP inh -11, PAFAH1B3 FP inh -18, GRIN3A LBD mod 4, PAFAH1B2 FP inh -8, UCH37 inh -9 and PAFAH2 inh -13.
Screening O=[N+]([O-])c1ccccc1C=NN1CCN(c2ccccn2)CC1 returned UCH37 inh 1.
`Cc1ccc(CNC(=O)c2oc3ccc(S(=O)(=O)N4CCOCC4)cc3c2C)cc1` gave pPAFAH FP inh 5, PAFAH1B3 FP inh 3, GRIN3A LBD mod -32, PAFAH1B2 FP inh 3, UCH37 inh 0 and PAFAH2 inh -6.
Screening CCCCC12CN3CCN(CC(C3)C1=NNC(=O)Nc1ccccc1)C2 returned UCH37 inh 1.
`Cc1ccc(-c2csc(NC(=O)CCCc3cccs3)n2)cc1` gave pPAFAH FP inh -6, PAFAH1B3 FP inh 6, GRIN3A LBD mod -3, PAFAH1B2 FP inh 3, UCH37 inh 2 and PAFAH2 inh 1.

Source: PubChem BioAssay
